Reference: publication PMC9468552 (Clinical and Translational Science, 2022)
Like-named read-outs stand apart in the source and are kept apart here.

Tests used:
[1] = radiolabeled mass balance study; ref data on file; Enanta Pharmaceuticals; cited from earlier work
[2] = same dose/formulation; ref data on file; cited from earlier work
[3] = cited from earlier work
[4] = system: BCRP; conditions: in vitro; ref data on file; cited from earlier work
[5] = molecular target: T1, CYP3A4 (Homo sapiens, UniProt P08684); type: in vivo
In short: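 Healthy subjects in a separate part took oral rifampin 600 mg once daily on days 5–16. EDP‐305 10 mg suspension was given on days 1 and 14 after a 10 h fast that continued ≥4 h postdose. Plasma was drawn predose and 0.5–12 h postdose, plus 24, 48 and 72 h before the morning rifampin dose. Analysis used LC–MS/MS and noncompartmental PK. A mixed model on ln values (subject random) gave the geometric LS mean ratio with 90% CI, with EDP‐305 alone as reference.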

[6] = relative bioavailability assessment; ref data on file; cited from earlier work
[7] = molecular target: T1, CYP3A4; assay: Study 004: DDI of EDP‐305; type: in vivo; conditions: increase in midazolam AUC less than twofold
[8] = molecular target: P‐gp (Homo sapiens, UniProt P08183); type: in vivo
[9] = system: CYP1A2, 2B6, and 3A4; conditions: preclinical studies; cited from earlier work
[10] = system: cytochrome (CYP) 1A2, 2B6, 2C8, 2C9, 2C19, 2D6, and 3A4 isoenzymes; conditions: standard hepatic microsome studies; preclinical studies; cited from earlier work
[11] = system: messenger RNA (mRNA) for CYP1A2 and CYP3A4; conditions: incubation in liver microsomes (hepatocytes) in the presence of EDP‐305; preclinical studies; cited from earlier work
[12] = Safety/tolerability in the four DDI studies; type: in vivo, human; conditions: all four studies
[13] = molecular target: T1, CYP3A4; type: in vivo; remark: listed apart in the source
[14] = molecular target: T2, CYP1A2 (Homo sapiens, UniProt P05177); assay: Study 004: DDI of EDP‐305; type: in vivo; conditions: increase in caffeine AUC less than twofold
T2 sequence (P05177 1-516): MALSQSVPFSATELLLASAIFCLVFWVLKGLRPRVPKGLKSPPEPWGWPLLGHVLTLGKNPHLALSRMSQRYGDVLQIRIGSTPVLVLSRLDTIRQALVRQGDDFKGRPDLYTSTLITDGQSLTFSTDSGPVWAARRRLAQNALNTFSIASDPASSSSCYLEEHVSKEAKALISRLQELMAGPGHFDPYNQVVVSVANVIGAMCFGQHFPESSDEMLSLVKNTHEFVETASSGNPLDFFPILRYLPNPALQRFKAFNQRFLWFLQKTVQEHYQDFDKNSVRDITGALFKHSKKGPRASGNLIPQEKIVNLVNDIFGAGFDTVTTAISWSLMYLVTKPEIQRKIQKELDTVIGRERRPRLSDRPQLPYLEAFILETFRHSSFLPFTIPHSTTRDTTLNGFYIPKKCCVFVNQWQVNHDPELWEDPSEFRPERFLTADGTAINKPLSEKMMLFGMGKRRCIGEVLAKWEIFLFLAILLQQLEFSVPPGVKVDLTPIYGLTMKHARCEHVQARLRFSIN

[15] = molecular target: T1, CYP3A4; assay: Study 008: effect of EDP‐305 on combined oral contraceptive; type: in vivo
[16] = molecular target: T1, CYP3A4; type: in vivo; remark: listed apart in the source
[17] = system: OATP1B1 and OATP1B3; conditions: in vitro; ref data on file; cited from earlier work
[18] = system: P‐gp; conditions: in vitro; ref data on file; cited from earlier work
[19] = system: BSEP, MRP2, P‐gp, and BCRP transporters; conditions: in vitro; ref data on file; cited from earlier work
[20] = 12‐week phase II study, 132 non‐cirrhotic patients; cited from earlier work
[21] = Study 004: trough levels of EDP‐305 and metabolites with and without probes; type: in vivo, human
In short: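 Healthy volunteers received single oral midazolam 2 mg and caffeine 200 mg on days 1 and 12, and rosuvastatin 20 mg on days 2 and 13. EDP‐305 was given as a 10 mg/30 ml oral suspension each morning on days 5–15 after an overnight fast. Predose troughs were drawn on days 5, 8 and 10–17. Parent and metabolites were measured by LC–MS/MS (range 0.0300–30.0 ng/ml).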

[22] = EDP‐305 10 mg + rifampin 600 mg q.d. (test)
[23] = EDP‐305 10 mg alone (reference)
[24] = EDP‐305 + rifampin vs EDP‐305 alone
[25] = EDP‐305 5 mg tablet + quinidine 300 mg BID (test)
[26] = EDP‐305 5 mg tablet alone (reference)
[27] = EDP‐305 + quinidine vs EDP‐305 alone
[28] = EDP‐305 5 mg tablet + fluconazole 400 mg QD (test)
[29] = EDP‐305 2.5 mg tablet co‐administered with OC
[30] = EDP‐305 10 mg + itraconazole 200 mg q.d. (test)
[31] = EDP‐305 + itraconazole vs EDP‐305 alone

Sequence of P‐gp (Homo sapiens, UniProt P08183) (P08183 whole entry): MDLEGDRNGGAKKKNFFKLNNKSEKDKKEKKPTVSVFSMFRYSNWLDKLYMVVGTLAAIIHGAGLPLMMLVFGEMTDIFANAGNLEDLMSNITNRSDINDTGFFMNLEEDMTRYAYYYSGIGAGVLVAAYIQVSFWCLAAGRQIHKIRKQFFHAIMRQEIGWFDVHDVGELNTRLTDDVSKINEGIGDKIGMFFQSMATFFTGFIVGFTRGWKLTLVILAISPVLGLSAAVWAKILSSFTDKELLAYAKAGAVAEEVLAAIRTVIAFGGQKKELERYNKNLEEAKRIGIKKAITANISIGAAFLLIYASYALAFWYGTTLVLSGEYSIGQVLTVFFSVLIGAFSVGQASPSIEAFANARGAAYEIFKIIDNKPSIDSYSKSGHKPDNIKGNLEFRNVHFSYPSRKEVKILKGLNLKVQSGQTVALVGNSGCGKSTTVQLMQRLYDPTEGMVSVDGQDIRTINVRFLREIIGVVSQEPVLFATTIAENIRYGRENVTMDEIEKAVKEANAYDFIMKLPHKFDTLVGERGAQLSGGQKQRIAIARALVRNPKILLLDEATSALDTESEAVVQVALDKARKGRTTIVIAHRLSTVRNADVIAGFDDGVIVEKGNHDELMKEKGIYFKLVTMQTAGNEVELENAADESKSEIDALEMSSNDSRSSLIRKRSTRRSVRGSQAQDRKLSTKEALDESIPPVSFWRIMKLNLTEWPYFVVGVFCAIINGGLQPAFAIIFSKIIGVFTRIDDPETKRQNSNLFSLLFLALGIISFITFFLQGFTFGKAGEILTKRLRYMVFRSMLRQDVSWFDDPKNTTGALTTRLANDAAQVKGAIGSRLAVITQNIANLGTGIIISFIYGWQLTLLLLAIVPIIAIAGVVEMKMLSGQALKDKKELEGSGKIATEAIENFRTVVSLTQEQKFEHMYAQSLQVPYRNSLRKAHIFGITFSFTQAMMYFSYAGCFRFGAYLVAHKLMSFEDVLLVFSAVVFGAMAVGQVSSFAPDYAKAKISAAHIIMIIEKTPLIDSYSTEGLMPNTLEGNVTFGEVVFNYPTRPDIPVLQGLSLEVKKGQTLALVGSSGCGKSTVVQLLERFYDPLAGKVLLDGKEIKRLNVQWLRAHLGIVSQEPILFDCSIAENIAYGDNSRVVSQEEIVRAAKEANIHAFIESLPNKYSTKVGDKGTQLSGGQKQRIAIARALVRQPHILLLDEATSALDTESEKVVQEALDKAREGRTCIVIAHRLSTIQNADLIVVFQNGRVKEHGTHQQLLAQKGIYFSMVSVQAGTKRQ
T1 sequence (P08684 whole entry): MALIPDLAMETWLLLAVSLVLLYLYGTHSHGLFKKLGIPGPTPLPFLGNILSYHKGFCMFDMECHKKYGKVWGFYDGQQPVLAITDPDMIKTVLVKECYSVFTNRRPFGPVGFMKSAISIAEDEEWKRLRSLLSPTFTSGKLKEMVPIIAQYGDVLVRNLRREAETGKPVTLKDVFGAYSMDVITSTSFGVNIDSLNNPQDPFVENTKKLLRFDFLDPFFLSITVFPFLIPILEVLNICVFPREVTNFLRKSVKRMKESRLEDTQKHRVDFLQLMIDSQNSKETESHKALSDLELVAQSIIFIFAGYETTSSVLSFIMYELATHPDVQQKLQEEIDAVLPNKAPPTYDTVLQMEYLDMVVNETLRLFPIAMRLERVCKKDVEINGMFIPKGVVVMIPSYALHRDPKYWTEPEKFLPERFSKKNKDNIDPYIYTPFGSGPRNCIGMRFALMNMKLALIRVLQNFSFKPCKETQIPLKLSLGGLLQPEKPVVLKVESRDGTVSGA

CC[C@H]1[C@@H](O)[C@@H]2[C@H](CC[C@]3(C)[C@@H]([C@H](C)CCNC(=O)NS(=O)(=O)c4ccc(C(C)(C)C)cc4)CC[C@@H]23)[C@@]2(C)CC[C@@H](O)C[C@@H]12 [EDP‐305]
EDP‐305 in urine [1]: not detected
mean recovery of total radioactivity in feces [1]: 78.7%
mean recovery of total radioactivity in urine [1]: 1.42%
exposures in patients with NASH versus healthy subjects [2]: approximately twofold higher
tolerability ([3]; single doses up to 80 mg, multiple daily doses up to 20 mg for 14 days): well‐tolerated
steady‐state pharmacokinetics reached ([3]; visual inspection of trough concentrations, across all doses): ≤ 9 days
BCRP substrate [4]: unlikely to be a BCRP substrate
AUC0,inf, Geo LSMean [5, 22]: 137.92 ng·h/mL
Cmax, Geo LSMean [5, 22]: 27.02 ng/mL
AUC0,inf, Geo LSMean [5, 23]: 393.59 ng·h/mL
Cmax, Geo LSMean [5, 23]: 29.62 ng/mL
AUC0,inf, Geo LSMean ratio (90% CI) [5, 24]: 0.35 (0.30, 0.41)
effect on EDP‐305 peak exposure [5, 24]: no apparent effect
effect on Tmax [5, 24]: no apparent effect
higher CL/F [5, 24]: 2.77 fold
higher Vd/F [5, 24]: 1.79 fold
shorter t1/2 [5, 24]: 0.35 fold
total systemic exposure decreased [5, 24]: ~ 65%
exposures of tablet compared to suspension [6]: approximately twofold higher
classification as CYP3A4 inhibitor from increase in midazolam AUC [7]: weak inhibitor of CYP3A4
AUC0,inf, Geo LSMean [8, 25]: 367.17 ng·h/mL
Cmax, Geo LSMean [8, 25]: 31.78 ng/mL
AUC0,inf, Geo LSMean [8, 26]: 353.24 ng·h/mL
Cmax, Geo LSMean [8, 26]: 31.64 ng/mL
AUC0,inf, Geo LSMean ratio (90% CI) [8, 27]: 1.04 (0.95, 1.14)
Cmax, Geo LSMean ratio (90% CI) [8, 27]: 1.00 (0.92, 1.10)
effect on EDP‐305 peak or systemic exposure [8, 27]: no apparent effect
effect on Tmax, Vd/F, CL/F, and t1/2 [8, 27]: minimal effect
potential to induce CYP1A2, 2B6, and 3A4 [9]: low potential
potential to inhibit CYP 1A2, 2B6, 2C8, 2C9, 2C19, 2D6, and 3A4 [10]: low potential to inhibit
effect on mRNA for CYP1A2 and CYP3A4 [11]: concentration‐dependent downregulation
tolerability [12]: well‐tolerated
AUC0,inf, Geo LSMean [13, 28]: 1537.60 ng·h/mL
Cmax, Geo LSMean [13, 28]: 57.71 ng/mL
AUC0,inf, Geo LSMean [13, 26]: 408.40 ng·h/mL
Cmax, Geo LSMean [13, 26]: 32.73 ng/mL
CL/F and Vd/F, change ([13]; EDP‐305 + fluconazole compared to EDP‐305 alone): decreased
t1/2 increased ([13]; EDP‐305 + fluconazole relative to EDP‐305 alone): increased
classification as CYP1A2 inhibitor from increase in caffeine AUC [14]: weak inhibitor of CYP1A2
geometric mean t1/2 [15, 29]: 9.6 h
median Tmax [15, 29]: 4.0 h
effect on serum progesterone levels ([15]; co‐administration of combined OC and EDP‑305): no effect
AUC0,inf, Geo LSMean [16, 30]: 1891.47 ng·h/mL
Cmax, Geo LSMean [16, 30]: 50.48 ng/mL
AUC0,inf, Geo LSMean [16, 23]: 360.31 ng·h/mL
Cmax, Geo LSMean [16, 23]: 31.25 ng/mL
delayed Tmax [16, 31]: 2 fold
longer t1/2 (increase) [16, 31]: 2.79 fold
inhibition of OATP1B1 and OATP1B3 [17]: the potential for EDP‐305 to inhibit
P‐gp substrate [18]: has potential to be a P‐gp substrate
inhibition of BSEP, MRP2, P‐gp, and BCRP [19]: low potential to inhibit
efficacy in patients with fibrotic NASH [20]: reduced hepatic enzyme levels and liver fat
steady‐state concentrations achieved ([21]; EDP‐305 10 mg daily from day 5, majority of subjects): ≤ 12 days
effect of co‐administered enzyme or transporter probes on PK ([21]; single doses of midazolam, caffeine, rosuvastatin): no apparent effect
